Compounds with a hit are over-represented: about 3.9% of the library has one in this group of screens.
Jurkat NFkB inh = inhibitors of the PMA/ionomycin-induced NF-kB reporter in Jurkat cells; PMA/ionomycin-induced NF-kB luciferase reporter, luminescence; inhibition, % at 4 µM; hit rate 0.53% among 330,000; in the data active means inhibition above about 50%
Gli-Sufu block = blocks Gli-Sufu signaling in a luciferase reporter; Sufu-KO-LIGHT fibroblasts, Gli luciferase reporter luminescence; inhibition, % at 5 µM; hit rate 0.74% among 340,000; AID 588413;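 active means inhibition above about 55%, limit read from the data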;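 further: 0% = DMSO-treated cells and 100% = wells with medium but no cells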
697 NFkB inh = inhibitors of the PMA/ionomycin-induced NF-kB reporter in 697 B cells | 697 B-cell NF-kB luciferase reporter, 16 h | inhibition, % at 4 µM | hit rate 0.33% among 330,000 | AID 435022; in the data active means inhibition above about 35%
UPR CHOP act = activators of apoptotic arm of unfolded protein response (CHOP); hit rate 0.34% among 330,000; activation, % at 10 µM; AID 449763; CHO-CHOP luciferase reporter, UPR activation, luminescence; percent of tunicamycin response over DMSO baseline;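 active means at 10 µM dose, activation of 40% or more, normalized to positive control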;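 further: 100% = tunicamycin at 10 µg/mL and 0% = DMSO alone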
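Assay system: CHO-CHOP cells, stable luciferase reporter of PERK-eIF2a-CHOP signalling / Buffer or medium: F12 plus 10% serum / Compound dosing: one dose, 10 µM in 0.5% DMSO / Times: 6 h compound treatment, 37 °C / Technique: luciferase luminescence / Read-out: % reporter activation, DMSO baseline versus tunicamycin full activation / Benchmarks: tunicamycin and DMSO controls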
XBP1 UPR activ = adaptive UPR (XBP1) activation. activation, % at 20 µM. CHO-XBP1 luciferase reporter, IRE1-XBP1 UPR activation, luminescence; percent of tunicamycin response, DMSO as zero. hit rate 0.33% among 330,000;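 active means versus positive control, 20 µM dose yields 30% or more activation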;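 further: 100% = tunicamycin at 10 µg/mL and 0% = DMSO only wells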
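Material: CHO cell line with stable XBP1 luciferase reporter; schedule: 16-18 h cell attachment at 37 °C, then 6 h compound exposure; signal: glow luminescence from Steady-Glo reagent; medium: serum-containing F12 medium, 10% FBS; benchmarks: tunicamycin 10 µg/mL and vehicle-only wells; read-out: percent activation relative to tunicamycin reference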
CHOP inh = CHOP inhibition in unfolded protein response; AID 2732; CHO-K1 CHOP-promoter luciferase, tunicamycin-induced, 15-18 h; hit rate 3.8% among 220,000; inhibition, % at 10 µM;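 active means compounds that reduced the stress-induced luciferase reporter signal by more than about 70% of percent inhibition, limit read from the data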;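 further: 0% = tunicamycin plus vehicle and 100% = wells without tunicamycin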
Jurkat NFkB conf = inhibitors of the PMA/ionomycin-induced NF-kB reporter in Jurkat cells, retest | shares compounds with Jurkat NFkB inh | Jurkat NF-kB luciferase, 16 h | inhibition, % at 4 µM | hit rate 27% among 2,700 | AID 435020;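 active means inhibition reaching about 45% at 4 µM in either replicate, limit read from the data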;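 further: plate controls were PMA/ionomycin stimulated DMSO wells for no effect and unstimulated DMSO wells for full effect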
* hit, by the source's call; . = no result given.

SMILES | Jurkat NFkB inh | Gli-Sufu block | 697 NFkB inh | UPR CHOP act | XBP1 UPR activ | CHOP inh | Jurkat NFkB conf
CCCC(=O)NC(c1ccc(N(C)C)cc1)c1ccc2cccnc2c1O (configuration not stated) | 55* | 86* | -21 | 16 | 14 | . | 74*
Cc1nn(Cc2ccccc2)c(Cl)c1/C=C/C(=O)OCC(=O)NC(C)C(C)C (configuration not stated) | -12 | 2 | -26 | 0 | -1 | 15 | .
Cc1ccc(NC(=S)N2CCC(c3ccccc3)C2)c(Cl)c1 (configuration not stated) | -165 | -81 | -200 | 2 | -5 | 7 | -98
Cc1ccc(-c2nnn3c2nc(Cl)c2ccccc23)cc1 | . | 4 | . | . | . | 56 | .
CCC1OC23CCCCC2C(C#N)(C(=N)O3)C1(C#N)C#N (configuration not stated) | -4 | 1 | 24 | 10 | -6 | 10 | .
COc1ccc(S(=O)(=O)N2CCN(C(=S)NCCc3ccccc3)CC2)cc1 | 18 | -3 | -44 | 2 | -7 | . | .
O=C(Cc1ccccc1)NNC(=O)Nc1cccc(Cl)c1 | 6 | -2 | -4 | 0 | 0 | 18 | .
CCc1c(C)nc(Nc2nc(C)c3cc(OC)ccc3n2)[nH]c1=O | -39 | -21 | -6 | 2 | 13 | 14 | .
CC(C)c1ccc2[nH]c(O)c(N=NC(=O)c3cccc(S(=O)(=O)N4CCCCC4)c3)c2c1 | 13 | 6 | -4 | 2 | 3 | 66 | .
Cc1cc(C)cc(OCCCCn2cncn2)c1 | 5 | 4 | 3 | -1 | -4 | . | .
Cc1cc2cc(CCNC(=O)c3ccc(C)c([N+](=O)[O-])c3)c(=O)[nH]c2cc1C | 1 | 2 | 10 | 1 | -3 | 46 | .
COC(=O)c1[nH]c2ccc(Br)cc2c1NC(=O)CN1CCN(C2CCCCC2)CC1 | 68* | 16 | -1 | 8 | 8 | 16 | 46*
COc1ccc(-c2c(-c3ccc(O)cc3O)n[nH]c2C(F)(F)F)cc1 | 7 | 4 | 12 | -1 | -1 | 1 | .
C/C(=N\NC(=O)c1ccc(O)cc1)c1cccc(NC(=O)c2ccc(Cl)cc2)c1 | -41 | -38 | -49 | 5 | 1 | . | .
O=C(C1CC(=O)N(c2ccc3c(c2)OCCO3)C1)N1CCN(S(=O)(=O)c2ccccc2F)CC1 (configuration not stated) | . | 4 | . | . | . | . | .
COc1ccc2sc(N(CCCN(C)C)C(=O)c3nc4ccccc4s3)nc2c1 | -14 | -2 | 8 | 3 | -1 | 34 | .
COc1ccc(NC(=O)c2cccc3c2C(=O)c2ccc(-c4cnc(OC)nc4)cc2S3(=O)=O)cc1 | -14 | -9 | 1 | 2 | 1 | . | .
O=C(NCc1ccncc1)C(=O)NCC1OCCN1S(=O)(=O)c1ccc(F)cc1 (configuration not stated) | -8 | 1 | 13 | -1 | -3 | . | .
COC(=O)c1[nH]c2c(c1C)C(=O)CC(c1cccs1)C2 (configuration not stated) | 56* | 30 | 0 | -2 | 7 | . | 54*
Cc1ccccc1N(C(=O)c1ccccn1)C(C(=O)NCc1ccccc1)c1cccnc1 (configuration not stated) | 3 | 11 | 7 | 3 | 1 | . | .
CC(Oc1ccccc1)C(=O)Nc1cc(Cl)ccc1-n1cncn1 (configuration not stated) | 2 | -2 | 10 | -3 | 0 | . | .
CCOC(=O)c1cc(-c2ccc(N)cc2)sc1N | -73 | -22 | -93 | 5 | 5 | 36 | .
O=C(N/N=C/c1c(O)ccc2ccccc12)c1ccc(Br)o1 | 52* | 66* | -2 | -2 | -1 | . | 62*
CCC(Cc1ccccc1)NC(=O)c1cc(S(=O)(=O)N2CCCCC2)c[nH]1 (configuration not stated) | 12 | 6 | 7 | 2 | 7 | . | .
CCOC(=O)c1[nH]c(C)c(C(=O)Nc2cc(OC)ccc2OC)c1C | 70* | 6 | 7 | 2 | 13 | . | 46
SMILES | Jurkat NFkB inh | Gli-Sufu block | 697 NFkB inh | UPR CHOP act | XBP1 UPR activ | CHOP inh | Jurkat NFkB conf
COc1cc(OC)c(/C=N/NC(=O)c2ccncc2)cc1Br | 19 | -2 | 14 | -1 | -1 | 10 | .
Cc1ccc(CN2CCC(c3cc(-c4ccc(Cl)cc4)n[nH]3)CC2)cc1 | 3 | 21 | -15 | 1 | 0 | . | .
COc1cc(C(=O)Nc2ccc(S(=O)(=O)N3CCc4ccccc43)cc2)cc(OC)c1OC | -5 | 7 | 17 | -2 | -3 | 49 | .
O=C(CCN1C(=O)c2ccccc2S1(=O)=O)Nc1cc(Cl)ccc1Cl | 3 | 4 | -21 | -1 | -1 | . | .
CC(=O)c1cccc(NC(=S)NC(=O)c2ccc(Br)cc2)c1 | 91* | -79 | -109 | 5 | 2 | -4 | 18
COc1ccc(NC(=O)/C(Cl)=C(/Cl)S(=O)Cc2ccccc2)cn1 (configuration not stated) | 95* | 66* | -131 | -10 | -10 | . | 98*
COc1cccc(OCC(=O)Nc2ccncc2)c1 | 15 | -1 | 11 | 3 | -1 | . | .
CCCC[C@@H](CN[C@H](C)CNC)NCC1CCC(C(C)(C)C)CC1 (some centres not stated) | 53* | 16 | 19 | 8 | 11 | . | 26
COc1ccccc1/C=C/C=N/NC(=O)c1cc(-c2ccc(C)o2)[nH]n1 | 29 | -10 | -26 | 3 | -4 | 2 | .
CCOC(=O)c1c(CN2CCN(C)CC2)oc2ccc(OC)cc12 | 9 | -10 | 13 | 0 | -3 | -2 | .
COC(=O)c1ccc(C(=O)NC2CCCc3c2cnn3-c2ccccc2F)nc1 (configuration not stated) | 56* | 40 | -44 | 0 | -6 | . | 24
O=C(Cc1ccc(-c2ccccc2)cc1)NCc1cccnc1 | 47 | -15 | -15 | -2 | 0 | 4 | .
NC(=O)C1CCN(S(=O)(=O)c2cc3c4c(c2)CCN4C(=O)CC3)CC1 | 8 | -4 | -2 | 0 | -1 | . | .
CNC(=O)c1ccccc1NC(=O)c1c(O)c2c([nH]c1=O)CCCC2 | -27 | -4 | -23 | 2 | -2 | 8 | .
Cc1c(C(=O)N2CCN(c3ccc([N+](=O)[O-])cc3)CC2)oc2ccccc12 | 51* | 10 | 14 | -1 | -5 | . | 32
O=C(N/N=C/c1c[nH]c2ccccc12)C1COc2ccccc2O1 (configuration not stated) | 53* | -4 | -1 | 1 | 1 | 25 | 1
CCn1c(COc2ccc(Cl)cc2)nnc1SCC(=O)Nc1ccc2c(c1)OCO2 | 0 | 3 | 7 | 6 | -6 | 7 | .
COc1ccc(C(=O)N/N=C/c2ccc(OC)c(COc3ccccc3)c2)cc1 | -2 | -1 | 9 | 5 | -5 | . | .
CCOC(=O)c1sc(=NC(=O)c2cccc(C)c2)n(C)c1C | -186 | -28 | -114 | 12 | 12 | 17 | -109
CCn1c2c(c(=N)c3c1CCC3)CCCC2 | 41 | 4 | -9 | -1 | -3 | -2 | .
COc1nc(-c2ccccc2)cc(-c2ccc3c(c2)OCO3)c1C#N | 57* | 43 | -29 | 1 | 5 | -4 | 11
c1ccc(-c2noc(-c3ccc4c(c3)OCO4)n2)nc1 | 68* | 50 | 8 | -10 | -9 | . | 69*
